Data: publication PMC12591375 (British journal of pharmacology, 2022)
Where two headings read alike, the source gives them in different places. Marks after values point to notes of the source that are not given here.

Key:
CB2 [1] = molecular target: T1, CB2 (Homo sapiens, UniProt P34972, Q63R); test: β-arrestin 1 translocation real-time BRET assay; type: cell-based; details: HEK 293 cells
CB2 [2] = molecular target: T1, CB2; test: β-arrestin 2 translocation real-time BRET assay, wild-type CB2; type: cell-based; details: HEK 293 cells
CB2 [3] = molecular target: T1, CB2; test: β-arrestin 1 translocation real-time BRET assay; type: cell-based; details: for pEC50, β-arrestin 1 translocation to CB2: HEK 293 cells
CB2 [4] = molecular target: T1, CB2; test: β-arrestin 2 translocation real-time BRET assay, wild-type CB2; type: cell-based; details: for pEC50, β-arrestin 2 translocation to CB2: HEK 293 cells
endogenous GRK2/3 = type: cell-based, human; details: 30-μM compound 101, 30 min
Outline: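 HEK 293 cells PEI-transfected with mem-Citrine-SH3, Rluc8-β-arrestin 2, HA-hCB2 and empty vector, then replated on PDL. Equilibrated ~30 min in phenol red-free DMEM with 1 mg/mL fatty acid-free BSA and 10 mM HEPES, then given 30 µM test compound or vehicle for 30 min.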

T1 sequence (P34972 whole entry Q63R): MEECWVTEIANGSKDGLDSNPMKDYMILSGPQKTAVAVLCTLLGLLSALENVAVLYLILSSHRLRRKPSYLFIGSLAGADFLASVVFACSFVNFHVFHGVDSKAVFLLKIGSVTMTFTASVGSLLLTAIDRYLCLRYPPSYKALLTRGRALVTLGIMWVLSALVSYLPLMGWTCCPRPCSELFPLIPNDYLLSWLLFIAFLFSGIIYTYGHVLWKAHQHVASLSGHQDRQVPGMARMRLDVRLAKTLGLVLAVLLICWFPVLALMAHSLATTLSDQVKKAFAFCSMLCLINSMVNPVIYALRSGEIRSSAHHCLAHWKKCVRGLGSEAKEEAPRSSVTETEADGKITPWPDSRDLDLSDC

## COC(=O)[C@@H](NC(=O)c1nn(Cc2ccc(F)cc2)c2ccccc12)C(C)C [AMB-FUBINACA]
CB2 [1]; coexpression of GRK1
  Span, β-arrestin 1 translocation to CB2: 47.12 (3.44) ^* ΔBRET.s
CB2 [1]; coexpression of GRK2
  Span, β-arrestin 1 translocation to CB2: 45.12 (2.90) ^* ΔBRET.s
CB2 [1]; coexpression of GRK3
  Span, β-arrestin 1 translocation to CB2: 46.69 (1.39) ^* ΔBRET.s
CB2 [1]; coexpression of GRK4
  Span, β-arrestin 1 translocation to CB2: 35.06 (2.32) ΔBRET.s
CB2 [1]; coexpression of GRK5
  Span, β-arrestin 1 translocation to CB2: 38.17 (1.55) ΔBRET.s
CB2 [1]; coexpression of GRK6
  Span, β-arrestin 1 translocation to CB2: 44.72 (3.21) ^* ΔBRET.s
CB2 [1]; mock (no GRK)
  Span, β-arrestin 1 translocation to CB2: 29.34 (2.43) ΔBRET.s
CB2 [2]; coexpression of GRK1, Table 2
  Span, β-arrestin 2 translocation to CB2: 134.2 (11.15) ΔBRET.s
CB2 [2]; coexpression of GRK2, Table 2
  Span, β-arrestin 2 translocation to CB2: 123.2 (9.45) ΔBRET.s
CB2 [2]; coexpression of GRK3, Table 2
  Span, β-arrestin 2 translocation to CB2: 119.0 (9.10) ΔBRET.s
CB2 [2]; coexpression of GRK4, Table 2
  Span, β-arrestin 2 translocation to CB2: 126.6 (9.03) ΔBRET.s
CB2 [2]; coexpression of GRK5, Table 2
  Span, β-arrestin 2 translocation to CB2: 114.6 (5.98) ΔBRET.s
CB2 [2]; coexpression of GRK6, Table 2
  Span, β-arrestin 2 translocation to CB2: 125.8 (10.37) ΔBRET.s
CB2 [2]; mock (no GRK), Table 2
  Span, β-arrestin 2 translocation to CB2: 123.9 (8.36) ΔBRET.s
CB2 [3]; coexpression of GRK1
  pEC50, β-arrestin 1 translocation to CB2: 7.97 (0.13)
CB2 [3]; coexpression of GRK2
  pEC50, β-arrestin 1 translocation to CB2: 8.16 (0.09)
CB2 [3]; coexpression of GRK3
  pEC50, β-arrestin 1 translocation to CB2: 8.26 (0.07) ^*
CB2 [3]; coexpression of GRK4
  pEC50, β-arrestin 1 translocation to CB2: 7.98 (0.18)
CB2 [3]; coexpression of GRK5
  pEC50, β-arrestin 1 translocation to CB2: 7.97 (0.11)
CB2 [3]; coexpression of GRK6
  pEC50, β-arrestin 1 translocation to CB2: 8.01 (0.18)
CB2 [3]; mock (no GRK)
  pEC50, β-arrestin 1 translocation to CB2: 7.94 (0.10)
CB2 [3]; absence of exogenous GRKs
  β-arrestin 1 translocation to CB2 (in words): submaximal translocation
CB2 [4]; coexpression of GRK1, Table 2
  pEC50, β-arrestin 2 translocation to CB2: 8.03 (0.06)
CB2 [4]; coexpression of GRK2, Table 2
  pEC50, β-arrestin 2 translocation to CB2: 8.28 (0.05) ^*
CB2 [4]; coexpression of GRK3, Table 2
  pEC50, β-arrestin 2 translocation to CB2: 8.17 (0.11)
CB2 [4]; coexpression of GRK4, Table 2
  pEC50, β-arrestin 2 translocation to CB2: 8.13 (0.03)
CB2 [4]; coexpression of GRK5, Table 2
  pEC50, β-arrestin 2 translocation to CB2: 8.07 (0.07)
CB2 [4]; coexpression of GRK6, Table 2
  pEC50, β-arrestin 2 translocation to CB2: 8.12 (0.04)
CB2 [4]; mock (no GRK), Table 2
  pEC50, β-arrestin 2 translocation to CB2: 8.15 (0.06)
CB2 [4]; absence of exogenous GRKs
  β-arrestin 2 translocation to CB2 (in words): submaximal translocation

## Cn1c(CNc2cccc(C(=O)NCc3ccccc3C(F)(F)F)c2)nnc1-c1ccncc1 [compound 101]
Endogenous GRK2/3; stimulation with 1-μM AMB-FUBINACA
  reduction of β-arrestin 2 translocation to CB2: approximately 15%
Endogenous GRK2/3; stimulation with 10-μM CP55940
  reduction of β-arrestin 2 translocation to CB2: approximately 15%
Endogenous GRK2/3; stimulation with […] 2-AG
  reduction of β-arrestin 2 translocation to CB2: approximately 15%
